Source: ChEMBL document CHEMBL1151248, “New lignans from the roots of Valeriana prionophylla with antioxidative and vasorelaxant activities” (2004)

Assays:
Aorta [1] = assay: Vasorelaxant activity on Wistar rat aorta ring assessed as inhibition of phenylephrine-induced contraction at 100 uM in absence of endothelium; format: functional; set-up: scale not given: the % may be the effect or the level left
Aorta [2] = assay: Vasorelaxant activity on Wistar rat aorta ring assessed as inhibition of phenylephrine-induced contraction at 100 uM in presence of endothelium; format: functional; set-up: scale not given: the % may be the effect or the level left
[3] = Antioxidant activity assessed as ABTS radical scavenging activity after 1 min by TEAC method
[4] = Antioxidant activity against iodophenol-induced chemiluminescence by horseradish peroxidase/perborate/luminol system; format: functional
Procedure, shortened: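 Total antioxidant capacity read by enhanced chemiluminescence. Reagent was assay buffer plus tablets A and B, which supply luminol, p-iodophenol enhancer and perborate oxidant. Values come from a Trolox standard curve (Trolox 20 μg mL⁻¹ in H2O) and are reported as mM Trolox equivalent; n=3.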

Structure (SMILES) | Activity (Aorta [1]) [%] | Activity (Aorta [2]) [%] | Activity [3] [mM] | Activity [4] [mM]
COc1cc([C@H]2OC[C@]3(O)[C@@H](c4ccc(O)c(OC)c4)OC[C@]23O)ccc1O [PRINSEPIOL] | 5.3 | 29.3 | 5.33 | 6.7
C[C@@H]1O[C@@H](O[C@@H]2[C@@H](O)[C@H](OCCc3ccc(O)c(O)c3)O[C@H](CO)[C@H]2OC(=O)/C=C/c2ccc(O)c(O)c2)[C@H](O)[C@H](O)[C@H]1O |  |  | 5.3 | 8.2
COc1cc([C@H]2OC[C@]3(O)[C@@H](c4ccc(O[C@@H]5O[C@H](CO)[C@@H](O)[C@H](O)[C@H]5O)c(OC)c4)OC[C@]23O)ccc1O | 0 | 20.4 | 2.92 | 1.84
COc1cc([C@H]2OC[C@]3(O)[C@@H](c4ccc(O)c(OC)c4)OC[C@H]23)ccc1O | 29 | 24.4 | 5.1 | 6.31
COc1cc([C@H]2OC[C@@H]3[C@@H](c4ccc(O[C@@H]5O[C@H](CO)[C@@H](O)[C@H](O)[C@H]5O)c(OC)c4)OC[C@]23O)ccc1O | 1.7 | 2.5 | 2.51 | 1.44
